The structures appear in SMILES notation.

Here are results for 34 molecules from paper PMC3857970 (European journal of medicinal chemistry, 2012).

The first assay relates to human red blood cells (RBC). Description: Sorbitol accumulation in RBC under high glucose conditions. The conditions noted are these: ex vivo high glucose conditions. The class given is cell-based. The procedure, abridged:
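Fasted healthy male donors' heparinised blood; RBC washed three times in isotonic saline at 4 °C, resuspended in Krebs-Ringer bicarbonate pH 7.4 (5% CO2). Duplicates incubated 3 h, 37 °C, 5% CO2, with 5.5 or 55 mM glucose, with test compound at 1.4–20 µM. Cells homogenised in 0.8 M perchloric acid, spun, supernatant adjusted to pH 3.5 with K2CO3; sorbitol measured fluorometrically.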
In the case of `COc1cc(C(CC(=O)N2CCC(c3cn(Cc4ccccc4)c4ccccc34)CC2=O)c2cn(Cc3ccccc3)c3ccccc23)cc(OC)c1OC` (stereo not drawn) [Compound 3c, 1-(3-(1-Benzyl-1H-indol-3-yl)-3-(3,4,5-trimethoxyphenyl)propanoyl)-4-(1-benzyl-1H-indol-3-yl)piperidin-2-one], the “effect on sorbitol accumulation (in words)” value (from here on “effect”) was “inhibited the sorbitol accumulation”.
Take `COc1cc(C(CC(=O)N2CCC(c3c(-c4ccccc4)[nH]c4ccccc34)CC2=O)c2c(-c3ccccc3)[nH]c3ccccc23)cc(OC)c1OC` (stereo not drawn) [Compound 3e, 1-(3-(3,4,5-Trimethoxyphenyl)-3-(2-phenyl-1H-indol-3-yl)propanoyl)-4-(2-phenyl-1H-indol-3-yl)piperidin-2-one]: the “effect” value is reported as “inhibited the sorbitol accumulation”.
As to `COc1ccc2[nH]cc(C(CC(=O)N3CCC=CC3=O)c3cc(OC)c(OC)c(OC)c3)c2c1` (stereo not drawn) [Compound 2j, 1-(3-(5-Methoxy-1H-indol-3-yl)-3-(3,4,5-trimethoxyphenyl)propanoyl)-5,6-dihydropyridin-2(1H)-one], the “effect” value was “inhibited the sorbitol accumulation”.

Another assay concerns the target recombinant human ALR2 (Homo sapiens, UniProt P15121). Description: ALR2 inhibition assay. The class given is biochemical.
Settings: not given
As to `COc1cc(C(CC(=O)N2CCC(c3cn(C)c4ccccc34)CC2=O)c2cn(C)c3ccccc23)cc(OC)c1OC` (stereo not drawn) [Compound 3b, 1-(3-(3,4,5-Trimethoxyphenyl)-3-(1-methyl-1H-indol-3-yl)propanoyl)-4-(1-methyl-1H-indol-3-yl)piperidin-2-one], the half-maximal inhibitory concentration (IC50) (usually the point on the concentration scale where inhibition reaches its midpoint) was above 500 µM.
As for `COc1cc(/C=C/C(=O)N2CCC=C(C(O)c3ccc(F)cc3)C2=O)cc(OC)c1OC` (stereo not drawn) [Compound 32b, (E)-3-((4-Fluorophenyl)(hydroxy)methyl)-1-(3-(3,4,5-trimethoxyphenyl)acryloyl)-5,6-dihydropyridin-2(1H)-one], the IC50 was above 500 µM.
Same read-out and setting: the result for `COc1cc(/C=C/C(=O)N2CCC=C(C(O)c3ccc(C#N)cc3)C2=O)cc(OC)c1OC` (stereo not drawn) [Compound 32e, (E)-4-(Hydroxy(2-oxo-1-(3-(3,4,5-trimethoxyphenyl)acryloyl)-1,2,5,6-tetrahydropyridin-3-yl)methyl)benzonitrile] reads above 500 µM; that for `O=C1C=CCCN1C(=O)C=Cc1ccccc1` [Compound 12, 1-Cinnamoyl-5,6-dihydropyridin-2(1H)-one], above 500 µM; that for `O=C1C=CCCN1C(=O)/C=C/c1ccc2c(c1)OCO2` [Compound 16, (E)-1-(3-(Benzo[d][1,3]dioxol-5-yl)acryloyl)-5,6-dihydropyridin-2(1H)-one], above 500 µM.
`COc1cc(/C=C/C(=O)N2CCC=C(C(O)c3ccc4ccccc4c3)C2=O)cc(OC)c1OC` (stereo not drawn) [Compound 32h, (E)-3-(Hydroxy(naphthalen-2-yl)methyl)-1-(3-(3,4,5-trimethoxyphenyl)acryloyl)-5,6-dihydropyridin-2(1H)-one]: the IC50 is above 500 µM.
In the case of `COc1cc(/C=C/C(=O)N2CCCCC2)cc(OC)c1OC` [Compound 33, (E)-1-(Piperidin-1-yl)-3-(3,4,5-trimethoxyphenyl) prop-2-en-1-one], the IC50 was above 500 µM.
Same read-out and setting: the result for `COc1cc(C(CC(=O)N2CCC=CC2=O)c2cn(C)c3ccccc23)cc(OC)c1OC` (stereo not drawn) [Compound 2b, 1-(3-(3,4,5-Trimethoxyphenyl)-3-(1-methyl-1H-indol-3-yl)propanoyl)-5,6-dihydropyridin-2(1H)-one] reads 100 µM; that for `COc1cc(/C=C/C(=O)N2CCC=C(C(O)c3ccc(C)cc3)C2=O)cc(OC)c1OC` (stereo not drawn) [Compound 32i, (E)-3-(Hydroxy(p-tolyl)methyl)-1-(3-(3,4,5-trimethoxyphenyl)acryloyl)-5,6-dihydropyridin-2(1H)-one], above 500 µM.
In the case of `COc1cc(/C=C/C(=O)N2CCC=CC2=O)cc(OC)c1OC` [Compound 1, 5,6-Dihydro-1-((E)-3-(3,4,5-trimethoxyphenyl)acryloyl) pyridin-2(1H)-one], the “ALR2 inhibitory activity (in words)” value is on record as “moderate activity”.
As to `COc1cc(/C=C/C(=O)n2c(=O)oc3ccccc32)cc(OC)c1OC` [Compound 35, (E)-3-(3-(3,4,5-Trimethoxyphenyl)acryloyl)benzo[d]oxazol-2(3H)-one], the IC50 was above 500 µM.
With `O=C1C=CCCN1C(=O)/C=C/c1cccc(C(F)(F)F)c1` [Compound 13, (E)-1-(3-(3-(Trifluoromethyl)phenyl)acryloyl)-5,6-dihydropyridin], the IC50 is 400 µM.
In the case of `COc1cc(C(CC(=O)N2CCC(c3c[nH]c4ccccc34)CC2=O)c2c[nH]c3ccccc23)cc(OC)c1OC` (stereo not drawn) [Compound 3a, 1-(3-(1H-Indol-3-yl)-3-(3,4,5-trimethoxyphenyl)propanoyl)-4-(1H-indol-3-yl)piperidin-2-one], the IC50 was 80 µM.
Still for that read-out and setting: the result for `COC(=O)/C=C/c1cc(OC)c(OC)c(OC)c1` [Compound 5, (E)-Methyl 3-(3,4,5-trimethoxyphenyl)acrylate] reads above 500 µM; that for `O=C1C=CCCN1C(=O)/C=C/C=C/c1ccc2c(c1)OCO2` [Compound 30, 1-((2E,4E)-5-(Benzo[d][1,3]dioxol-5-yl)penta-2,4-dienoyl)-5,6-dihydropyridin-2(1H)-one], 500 µM.
On to `COc1cc(C(CC(=O)O)c2c(C)[nH]c3ccccc23)cc(OC)c1OC` (stereo not drawn) [Compound 4, 3-(3,4,5-Trimethoxyphenyl)-3-(2-methyl-1H-indol-3-yl) propanoic acid], for which the IC50 is 72 µM.
Same read-out and setting: for `O=C1C=CCCN1C(=O)/C=C/c1ccc(Cl)cc1` [Compound 17, (E)-1-(3-(4-Chlorophenyl)acryloyl)-5,6-dihydropyridin-2(1H)-one] the value was above 500 µM; for `COc1cc(/C=C/C(=O)N2CCC=C(C(O)c3ccccc3)C2=O)cc(OC)c1OC` (stereo not drawn) [Compound 32j, (E)-3-(Hydroxy(phenyl)methyl)-1-(3-(3,4,5-trimethoxyphenyl)acryloyl)-5,6-dihydropyridin-2(1H)-one], above 500 µM.
As for `COc1cc(C(CC(=O)N2CCC=CC2=O)c2c[nH]c3ccc(I)cc23)cc(OC)c1OC` (stereo not drawn) [Compound 2f, 1-(3-(5-Iodo-1H-indol-3-yl)-3-(3,4,5-trimethoxyphenyl)propanoyl)-5,6-dihydropyridin-2(1H)-one], the IC50 is above 500 µM.
Same read-out and setting: for `COc1ccc(OC)c(/C=C/C(=O)N2CCC=CC2=O)c1` [Compound 14, (E)-1-(3-(2,5-Dimethoxyphenyl)acryloyl)-5,6-dihydropyridin-2(1H)-one] the value was above 500 µM; for `O=C1C=CCCN1C(=O)/C=C/c1cccc(Oc2ccccc2)c1` [Compound 20, (E)-1-(3-(3-Phenoxyphenyl)acryloyl)-5,6-dihydropyridin-2(1H)-one], above 500 µM.
The same measure, in the same setting: the result for `O=C1C=CCCN1C(=O)/C=C/c1cccs1` [Compound 22, (E)-1-(3-(Thiophen-2-yl)acryloyl)-5,6-dihydropyridin-2(1H)-one] reads above 500 µM; that for `COc1cc(C(CC(=O)N2CCC=CC2=O)c2c[nH]c3ccccc23)cc(OC)c1OC` (stereo not drawn) [Compound 2a, 1-(3-(1H-Indol-3-yl)-3-(3,4,5-trimethoxyphenyl)propanoyl)-5,6-dihydropyridin-2(1H)-one], above 500 µM.
Regarding `COc1cc(/C=C/C(=O)N2CCCC2=O)cc(OC)c1OC` [Compound 34, (E)-1-(3-(3,4,5-Trimethoxyphenyl)acryloyl)pyrrolidin-2-one], the IC50 was above 500 µM.
The same measure, in the same setting: the result for `COc1cc(/C=C/C(=O)N2CCC=C(C(O)c3ccc([N+](=O)[O-])cc3)C2=O)cc(OC)c1OC` (stereo not drawn) [Compound 32d, (E)-3-(Hydroxy(4-nitrophenyl)methyl)-1-(3-(3,4,5-trimethoxyphenyl)acryloyl)-5,6-dihydropyridin-2(1H)-one] reads above 500 µM; that for `COc1cc(/C=C/C(=O)N2CCC=C(C(O)c3ccccn3)C2=O)cc(OC)c1OC` (stereo not drawn) [Compound 32f, (E)-3-(Hydroxy(pyridin-2-yl)methyl)-1-(3-(3,4,5-trimethoxyphenyl)acryloyl)-5,6-dihydropyridin-2(1H)-one], above 500 µM.
With `COc1cc(C(CC(=O)N2CCC(c3c[nH]c4ccc(I)cc34)CC2=O)c2c[nH]c3ccc(I)cc23)cc(OC)c1OC` (stereo not drawn) [Compound 3f, 1-(3-(5-Iodo-1H-indol-3-yl)-3-(3,4,5-trimethoxyphenyl)propanoyl)-4-(5-iodo-1H-indol-3-yl)piperidin-2-one], the IC50 was above 500 µM.
On the same count and under the same terms, the result for `COc1cc(/C=C/C(=O)N2CCC=C(C(O)c3ccccc3[N+](=O)[O-])C2=O)cc(OC)c1OC` (stereo not drawn) [Compound 32c, (E)-3-(Hydroxy(2-nitrophenyl)methyl)-1-(3-(3,4,5-trimethoxyphenyl)acryloyl)-5,6-dihydropyridin-2(1H)-one] reads above 500 µM; that for `O=C1C=CCCN1C(=O)/C=C/c1ccc2ccccc2c1` [Compound 18, (E)-1-(3-(Naphthalen-2-yl)acryloyl)-5,6-dihydropyridin-2(1H)-one], 350 µM.

Staying with this assay, now noted: Michael adducts from N-benzyl / phenyl indoles.
Consider `COc1cc(C(CC(=O)N2CCC(c3cn(Cc4ccccc4)c4ccccc34)CC2=O)c2cn(Cc3ccccc3)c3ccccc23)cc(OC)c1OC` (stereo not drawn) [Compound 3c, 1-(3-(1-Benzyl-1H-indol-3-yl)-3-(3,4,5-trimethoxyphenyl)propanoyl)-4-(1-benzyl-1H-indol-3-yl)piperidin-2-one], for which the “enhancement of ALR2 inhibitory activity” value is 40 folds.
Still for that read-out and setting: the result for `COc1cc(C(CC(=O)N2CCC(c3c(-c4ccccc4)[nH]c4ccccc34)CC2=O)c2c(-c3ccccc3)[nH]c3ccccc23)cc(OC)c1OC` (stereo not drawn) [Compound 3e, 1-(3-(3,4,5-Trimethoxyphenyl)-3-(2-phenyl-1H-indol-3-yl)propanoyl)-4-(2-phenyl-1H-indol-3-yl)piperidin-2-one] reads 40 folds.

Staying with this assay, now noted: average of four experimental values.
With `COc1cc(/C=C/C(=O)N2CCC=C(C(O)c3cccs3)C2=O)cc(OC)c1OC` (stereo not drawn) [Compound 32g, (E)-3-(Hydroxy(thiophen-2-yl)methyl)-1-(3-(3,4,5-trimethoxyphenyl)acryloyl)-5,6-dihydropyridin-2(1H)-one], the IC50 was above 500 µM.
In the case of `O=C1C=CCCN1C(=O)/C=C/c1ccc(Br)cc1` [Compound 15, (E)-1-(3-(4-Bromophenyl)acryloyl)-5,6-dihydropyridin-2(1H)-one], the IC50 was determined as 350 µM.
